Test results: ChEMBL document CHEMBL4387708, “Enhancement of Benzothiazoles as Pteridine Reductase-1 Inhibitors for the Treatment of Trypanosomatidic Infections” (J Med Chem, 2019)
The source made the active and inactive calls. The calls are words filed in the database; no cut-off is given here.

Columns and labels:
[1] = molecular target: T1, Pteridine reductase 1 (Leishmania major) (UniProt Q01782); test: Inhibition of Leishmania major pteridine reductase 1 at 50 uM using di-hydrobiopterine as substrate in presence of NADPH relative to control
T1 sequence (whole entry): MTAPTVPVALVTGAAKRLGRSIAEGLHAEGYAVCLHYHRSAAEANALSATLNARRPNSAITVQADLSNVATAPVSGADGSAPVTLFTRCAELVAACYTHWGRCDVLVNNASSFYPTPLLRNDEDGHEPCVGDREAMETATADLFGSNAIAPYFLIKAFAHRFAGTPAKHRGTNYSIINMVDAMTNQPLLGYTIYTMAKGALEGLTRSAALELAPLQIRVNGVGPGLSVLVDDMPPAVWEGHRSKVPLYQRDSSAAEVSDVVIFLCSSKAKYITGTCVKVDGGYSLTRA
How it was run: (§1)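 Photometric PTR1 assay with NADPH and dihydrobiopterin substrate. H₄B formation is coupled non-enzymatically to cytochrome c reduction, read as signal increase at 550 nm.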

[2] = molecular target: Cytochrome P450 2C9 (Homo sapiens, UniProt P11712); test: Inhibition of human CYP2C9 expressed in baculovirus infected insect cells using beetle D-luciferin as substrate preincubated for 30 mins followed by NADPH addition and measured after 30 mins by CYP450-Glo assay
[3] = molecular target: Cytochrome P450 2C19 (Homo sapiens, UniProt P33261); test: Inhibition of human CYP2C19 expressed in baculovirus infected insect cells using beetle D-luciferin as substrate preincubated for 30 mins followed by NADPH addition and measured after 30 mins by CYP450-Glo assay
[4] = tested on: Trypanosoma brucei; test: Growth inhibition of Trypanosoma brucei bloodstream forms at 10 uM measured after 72 hrs by resazurin-based fluorescence assay relative to control; format: organism-based; conditions: Trypanosoma brucei, read-out: GI
[5] = tested on: Leishmania infantum; test: Growth inhibition of luciferase expressing Leishmania infantum axenic amastigotes infected in human THP1 cells at 10 uM measured after 72 hrs by steady-glo luminescence assay relative to control; format: organism-based; conditions: for growth inhibition (GI): leishmania infantum, 72 h, 10 µM; for inhibition at 10 µM: Leishmania infantum, THP-1, 72 h, read-out: GI
[6] = Inhibition of N-terminal His-tagged Trypanosoma brucei pteridine reductase 1 using di-hydrobiopterine as substrate measured at 1 min interval for 50 mins in presence of NADPH; how it was run: as §1
[7] = Mitochondrial toxicity in human 786-O cells measured after 6 hrs by MitoTracker Red chloromethyl-X-rosamine based assay; format: cell-based, 786-0
[8] = tested on: Trypanosoma brucei; test: Inhibition of N-terminal His-tagged Trypanosoma brucei pteridine reductase 1 at 50 uM using di-hydrobiopterine as substrate measured at 1 min interval for 50 mins in presence of NADPH relative to control; how it was run: as §1
[9] = molecular target: T2, Cytochrome P450 1A2 (Homo sapiens, UniProt P05177); test: Inhibition of human CYP1A2 expressed in baculovirus infected insect cells using beetle D-luciferin as substrate preincubated for 30 mins followed by NADPH addition and measured after 30 mins by CYP450-Glo assay
T2 sequence (P05177 whole entry): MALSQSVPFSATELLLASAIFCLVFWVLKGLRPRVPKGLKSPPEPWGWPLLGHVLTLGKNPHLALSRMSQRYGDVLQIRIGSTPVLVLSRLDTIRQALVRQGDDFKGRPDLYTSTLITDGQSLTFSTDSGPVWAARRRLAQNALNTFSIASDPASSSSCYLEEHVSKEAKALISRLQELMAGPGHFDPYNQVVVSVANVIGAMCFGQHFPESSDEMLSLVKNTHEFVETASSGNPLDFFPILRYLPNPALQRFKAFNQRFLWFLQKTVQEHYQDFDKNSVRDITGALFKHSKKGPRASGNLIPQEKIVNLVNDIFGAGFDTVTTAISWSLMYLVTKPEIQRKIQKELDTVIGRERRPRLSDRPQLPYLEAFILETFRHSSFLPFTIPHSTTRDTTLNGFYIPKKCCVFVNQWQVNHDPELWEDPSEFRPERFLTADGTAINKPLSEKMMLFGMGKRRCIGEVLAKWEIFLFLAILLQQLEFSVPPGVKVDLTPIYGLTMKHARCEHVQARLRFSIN

[10] = molecular target: Cytochrome P450 2D6 (Homo sapiens, UniProt P10635); test: Inhibition of human CYP2D6 expressed in baculovirus infected insect cells using beetle D-luciferin as substrate preincubated for 30 mins followed by NADPH addition and measured after 30 mins by CYP450-Glo assay
[11] = tested on: Trypanosoma brucei; test: Inhibition of PTR1 in Trypanosoma brucei bloodstream forms assessed as potentiation of methotrexate-induced parasitic cell growth inhibition at 10 uM measured after 72 hrs by resazurin-based fluorescence assay (reference value: 19 +/- 6%)
How it was run: (§2)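 Bloodstream-form T. brucei resazurin assay: 72 h at 37 °C, 5% CO₂, then fluorescence at ex 540/em 620 nm. Benzothiazole was tested at 10 μM alone and with 4 μM methotrexate. The index is the combination's activity divided by the sum of the activities of 10 μM benzothiazole and 4 μM methotrexate given separately.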

[12] = tested on: Trypanosoma brucei; test: Inhibition of PTR1 in Trypanosoma brucei bloodstream forms assessed as potentiation of methotrexate-induced parasitic cell growth inhibition by measuring potentiation index at 10 uM measured after 72 hrs by resazurin-based fluorescence assay relative to control (methotrexate); format: functional; how it was run: as §2
[13] = molecular target: T3, Pteridine reductase 1 (Leishmania major, UniProt Q01782); test: Inhibition of Leishmania major pteridine reductase 1 using di-hydrobiopterine as substrate in presence of NADPH; how it was run: as §1
T3 sequence (Q01782 whole entry): T1 sequence (whole entry)

[14] = tested on: Trypanosoma cruzi; test: Growth inhibition of trypomastigote form of Trypanosoma cruzi Y infected in human U2OS cells at 50 uM measured after 72 hrs by DRAQ5 DNA dye based confocal microscopic analysis relative to control; format: organism-based; conditions: Trypanosoma cruzi, Y, U2OS, read-out: GI
[15] = Cytotoxicity against human U2OS cells assessed as reduction in cell number; format: cell-based
[16] = Cytotoxicity against human THP1 cells after 72 hrs by MTT assay; format: cell-based, THP-1; conditions: read-out: NOAEL
[17] = Selectivity ratio of IC50 for Leishmania major pteridine reductase 1 to IC50 for N-terminal His-tagged Trypanosoma brucei pteridine reductase 1
[18] = Cytotoxicity against human A549 cells after 48 hrs by Celltiter-glo assay; format: cell-based
[19] = molecular target: Voltage-gated inwardly rectifying potassium channel KCNH2 (Homo sapiens, UniProt Q12809); test: Displacement of Tracer Red from human ERG by fluorescence polarization assay
[20] = molecular target: Cytochrome P450 3A4 (Homo sapiens, UniProt P08684); test: Inhibition of human CYP3A4 expressed in baculovirus infected insect cells using beetle D-luciferin as substrate preincubated for 30 mins followed by NADPH addition and measured after 30 mins by CYP450-Glo assay
[21] = tested on: Trypanosoma brucei; test: Growth inhibition of Trypanosoma brucei bloodstream forms measured after 72 hrs by resazurin-based fluorescence assay; format: organism-based
How it was run: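 Mid-log bloodstream-form T. brucei were seeded at a final 5 x 10^3/mL in supplemented HMI-9 with serial compound dilutions. Cultures ran 72 h at 37 °C, 5% CO₂, then 4 h more after resazurin. Fluorescence was read at ex 540/em 620 nm, and EC₅₀ was fitted by non-linear regression.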

Sequence of Cytochrome P450 2C9 (P11712 whole entry): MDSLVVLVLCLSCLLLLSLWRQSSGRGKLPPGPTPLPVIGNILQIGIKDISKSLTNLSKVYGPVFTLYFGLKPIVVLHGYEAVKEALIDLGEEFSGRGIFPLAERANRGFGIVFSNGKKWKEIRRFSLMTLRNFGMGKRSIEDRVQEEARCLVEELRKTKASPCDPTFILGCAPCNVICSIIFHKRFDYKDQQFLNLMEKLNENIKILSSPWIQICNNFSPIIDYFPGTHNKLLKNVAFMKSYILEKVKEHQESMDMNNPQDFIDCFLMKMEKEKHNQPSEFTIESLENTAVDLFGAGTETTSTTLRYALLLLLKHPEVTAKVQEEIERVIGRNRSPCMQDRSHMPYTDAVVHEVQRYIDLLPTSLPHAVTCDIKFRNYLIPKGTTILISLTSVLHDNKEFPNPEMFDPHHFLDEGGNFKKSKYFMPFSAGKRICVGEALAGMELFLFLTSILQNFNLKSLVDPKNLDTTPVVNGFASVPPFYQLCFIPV
Sequence of Cytochrome P450 2C19 (P33261 whole entry): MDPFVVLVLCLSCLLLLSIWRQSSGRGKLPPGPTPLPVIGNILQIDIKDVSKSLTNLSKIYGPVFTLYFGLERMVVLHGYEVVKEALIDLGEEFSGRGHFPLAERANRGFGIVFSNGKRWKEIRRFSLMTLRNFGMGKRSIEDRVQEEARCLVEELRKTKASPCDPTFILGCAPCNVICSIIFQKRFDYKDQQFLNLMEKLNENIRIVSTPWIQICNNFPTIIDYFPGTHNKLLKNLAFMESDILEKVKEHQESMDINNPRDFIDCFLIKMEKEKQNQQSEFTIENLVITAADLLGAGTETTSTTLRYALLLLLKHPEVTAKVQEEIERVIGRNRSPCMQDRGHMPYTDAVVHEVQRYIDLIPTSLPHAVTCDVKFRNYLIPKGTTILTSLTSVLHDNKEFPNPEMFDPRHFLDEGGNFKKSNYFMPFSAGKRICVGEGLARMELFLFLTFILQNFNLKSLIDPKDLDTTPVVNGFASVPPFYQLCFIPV
Sequence of Voltage-gated inwardly rectifying potassium channel KCNH2 (Q12809 whole entry): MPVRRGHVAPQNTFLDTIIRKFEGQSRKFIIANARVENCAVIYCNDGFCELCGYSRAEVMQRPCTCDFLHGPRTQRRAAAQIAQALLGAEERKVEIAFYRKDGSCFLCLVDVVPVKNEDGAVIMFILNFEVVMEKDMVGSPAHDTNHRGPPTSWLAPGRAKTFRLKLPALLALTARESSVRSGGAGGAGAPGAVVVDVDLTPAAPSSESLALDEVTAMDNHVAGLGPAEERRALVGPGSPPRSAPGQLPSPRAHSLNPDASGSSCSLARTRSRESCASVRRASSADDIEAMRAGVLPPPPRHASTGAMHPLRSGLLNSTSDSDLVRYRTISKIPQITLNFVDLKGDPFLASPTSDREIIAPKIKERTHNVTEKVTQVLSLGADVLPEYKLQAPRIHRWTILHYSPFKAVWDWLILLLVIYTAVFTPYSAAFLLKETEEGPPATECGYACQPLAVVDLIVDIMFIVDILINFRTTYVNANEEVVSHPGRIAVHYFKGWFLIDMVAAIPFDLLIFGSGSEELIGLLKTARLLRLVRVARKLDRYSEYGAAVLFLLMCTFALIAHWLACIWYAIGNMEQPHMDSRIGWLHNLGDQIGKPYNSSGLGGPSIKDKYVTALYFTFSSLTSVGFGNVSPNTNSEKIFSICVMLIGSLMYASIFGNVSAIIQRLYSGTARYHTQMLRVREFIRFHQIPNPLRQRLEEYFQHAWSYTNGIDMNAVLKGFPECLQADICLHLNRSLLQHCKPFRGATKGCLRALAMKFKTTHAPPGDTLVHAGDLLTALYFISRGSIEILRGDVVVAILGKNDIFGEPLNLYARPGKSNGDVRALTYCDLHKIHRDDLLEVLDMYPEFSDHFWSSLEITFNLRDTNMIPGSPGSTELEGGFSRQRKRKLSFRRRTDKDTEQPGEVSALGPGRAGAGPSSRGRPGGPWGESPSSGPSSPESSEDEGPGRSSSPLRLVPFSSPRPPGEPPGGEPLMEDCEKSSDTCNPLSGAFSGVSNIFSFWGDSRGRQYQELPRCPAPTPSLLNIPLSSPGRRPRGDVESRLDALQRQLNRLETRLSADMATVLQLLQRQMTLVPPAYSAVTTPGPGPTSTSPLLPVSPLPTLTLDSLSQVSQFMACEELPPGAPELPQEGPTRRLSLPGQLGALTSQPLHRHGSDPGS
Sequence of Cytochrome P450 3A4 (P08684 whole entry): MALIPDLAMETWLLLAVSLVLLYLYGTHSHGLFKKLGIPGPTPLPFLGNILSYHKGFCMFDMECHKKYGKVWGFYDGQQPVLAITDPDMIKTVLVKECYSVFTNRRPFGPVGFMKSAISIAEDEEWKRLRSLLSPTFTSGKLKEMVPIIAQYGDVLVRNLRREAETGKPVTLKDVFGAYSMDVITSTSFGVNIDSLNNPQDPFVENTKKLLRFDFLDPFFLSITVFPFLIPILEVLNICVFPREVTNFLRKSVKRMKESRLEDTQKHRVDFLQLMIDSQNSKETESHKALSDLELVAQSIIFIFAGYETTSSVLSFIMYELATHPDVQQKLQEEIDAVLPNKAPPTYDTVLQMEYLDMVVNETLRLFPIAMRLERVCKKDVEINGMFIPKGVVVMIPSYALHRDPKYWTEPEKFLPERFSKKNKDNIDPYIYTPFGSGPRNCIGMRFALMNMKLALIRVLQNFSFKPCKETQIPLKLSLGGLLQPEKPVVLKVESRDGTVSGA
Sequence of Cytochrome P450 2D6 (P10635 whole entry): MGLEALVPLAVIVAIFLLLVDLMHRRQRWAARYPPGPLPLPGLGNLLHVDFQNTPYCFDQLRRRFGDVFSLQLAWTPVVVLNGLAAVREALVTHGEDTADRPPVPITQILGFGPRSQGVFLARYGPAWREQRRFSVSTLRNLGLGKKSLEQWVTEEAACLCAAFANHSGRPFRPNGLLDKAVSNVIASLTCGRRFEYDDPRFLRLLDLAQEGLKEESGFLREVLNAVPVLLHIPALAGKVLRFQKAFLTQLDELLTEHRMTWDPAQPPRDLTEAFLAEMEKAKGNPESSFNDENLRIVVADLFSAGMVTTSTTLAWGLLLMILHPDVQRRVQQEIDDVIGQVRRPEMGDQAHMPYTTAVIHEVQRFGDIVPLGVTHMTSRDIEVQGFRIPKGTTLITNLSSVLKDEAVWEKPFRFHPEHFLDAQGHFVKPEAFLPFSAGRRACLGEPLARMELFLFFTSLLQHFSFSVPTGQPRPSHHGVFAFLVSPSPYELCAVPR

Compound	inhibition [1]	IC50 [2] [µM]	IC50 [3] [µM]	inhibition at 10 µM [4] [%]	growth inhibition (GI) [5]	IC50 [6] [µM]	IC50 at 6 h [7] [µM]	inhibition [8] [%]	IC50 [9] [µM]	IC50 [10] [µM]	growth inhibition (GI) [11] [%]	Ratio [12]	IC50 ([13]; read-out: IC50) [µM]	inhibition at 50 µM [14] [%]	GI50 [15] [µM]	MNTC at 72 h [16] [µM]	Ratio IC50 [17]	GI50 at 48 h [18] [µM]	IC50 [19] [µM]	IC50 [20] [µM]	also measured
Nc1nc2ccc(SCc3ccc(Cl)c(Cl)c3)cc2s1	> 60%	> 25	< 10	41 to 46	Non-Toxic	0.9	> 25	> 60	10 to 25	< 10	65	1.1	10	21.4	> 25	> 25	2 to 100	10 to 25	> 25	< 10	–
Nc1nc2ccc(OCc3ccc(Cl)c(Cl)c3)cc2s1	inactive	> 25	< 10	42 to 55	Non-Toxic	3.4	> 25	> 60	< 10	10 to 25	89	1.2	–	7.24	> 25	> 25	2 to 100	> 25	> 25	< 10	IC50 [13]: Not Active
COC(=O)c1ccc(CSc2ccc3nc(N)sc3c2)cc1	> 60%	< 10	< 10	7 to 17	Non-Toxic	0.92	> 25	> 60	10 to 25	< 10	69	2.7	47.6	23	> 25	10 to 25	2 to 100	> 25	> 25	< 10	–
N#Cc1ccc(COc2ccc3nc(N)sc3c2)cc1	> 60%	> 25	< 10	21 to 27	Non-Toxic	0.67	> 25	> 60	> 25	> 25	80	2	86.5	15.4	> 25	10 to 25	2 to 100	10 to 25	> 25	10 to 25	–
N#Cc1ccc(CSc2ccc3nc(N)sc3c2)cc1	> 60%	10 to 25	< 10	29 to 35	Non-Toxic	0.35	< 10	> 60	> 25	< 10	63	1.3	12.4	27.3	> 25	> 25	2 to 100	> 25	–	< 10	–
Nc1nc2c(O)cc(C(=O)NCc3ccc(Cl)c(Cl)c3)cc2s1	8.7%	> 25	> 25	> 60	–	–	> 25	11.8	> 25	> 25	–	–	–	42	> 25	> 25	2 to 100	> 25	> 25	> 25	inhibition at 10 µM [5]: 24%; EC50 [21]: 5.9 µM
Nc1nc2ccc(SCc3ccc(C(=O)NCc4ccccc4)cc3)cc2s1	> 60%	< 10	< 10	26 to 33	Non-Toxic	0.5	> 25	> 60	> 25	< 10	80	1.6	30	19.2	> 25	10 to 25	2 to 100	< 10	> 25	< 10	–
Nc1nc2ccc(SC(F)(F)F)cc2s1	> 60%	> 25	> 25	11	Non-Toxic	0.5	> 25	> 60	> 25	> 25	33	1.1	1.9	37.4	> 25	10 to 25	2 to 100	< 10	10 to 25	> 25	–
COc1ccc(CN(Cc2ccc(Cl)c(Cl)c2)C(=O)c2ccc3nc(N)sc3c2)cc1OC	inactive	< 10	< 10	> 60	–	15.9	10 to 25	> 60	> 25	< 10	–	–	–	47.9	> 25	10 to 25	2 to 100	> 25	> 25	< 10	inhibition at 10 µM [5]: 9%; EC50 [21]: 9.7 µM; IC50 [13]: Not Active
COC(=O)C1CCN(C(=O)c2ccc(CSc3ccc4nc(N)sc4c3)cc2)CC1	> 60%	> 25	< 10	42 to 53	Non-Toxic	0.93	> 25	> 60	> 25	< 10	93	1.3	15.1	16.3	> 25	> 25	2 to 100	> 25	> 25	< 10	–
